# From ChEMBL document CHEMBL1124354, “Potential antiatherosclerotic agents. 6. Hypocholesterolemic trisubstituted urea analogues” (J Med Chem, 1989)
# Tests used:
# [1] = biological target: T1, Sterol O-acyltransferase 1 (Rattus norvegicus) (UniProt O70536); experiment: In vitro percentage inhibition against Acyl coenzyme A:cholesterol acyltransferase derived from rat adrenals; parameters: concentration or dose not given beside the values; conditions: concentration not given here
# T1 sequence (whole entry): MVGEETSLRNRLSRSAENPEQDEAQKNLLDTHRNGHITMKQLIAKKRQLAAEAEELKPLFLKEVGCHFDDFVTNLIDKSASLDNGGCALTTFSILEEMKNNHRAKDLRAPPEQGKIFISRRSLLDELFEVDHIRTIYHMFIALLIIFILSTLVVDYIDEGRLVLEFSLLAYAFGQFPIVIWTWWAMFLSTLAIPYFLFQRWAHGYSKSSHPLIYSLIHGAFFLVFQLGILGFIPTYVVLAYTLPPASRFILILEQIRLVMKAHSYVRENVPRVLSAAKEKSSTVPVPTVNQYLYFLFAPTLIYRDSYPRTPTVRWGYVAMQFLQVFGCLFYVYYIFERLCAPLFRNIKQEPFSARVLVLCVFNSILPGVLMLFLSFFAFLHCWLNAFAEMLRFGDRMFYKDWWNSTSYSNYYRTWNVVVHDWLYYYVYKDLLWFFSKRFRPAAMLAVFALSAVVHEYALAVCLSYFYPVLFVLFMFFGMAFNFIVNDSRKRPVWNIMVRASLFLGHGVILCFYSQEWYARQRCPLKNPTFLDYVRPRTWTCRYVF
# Method in brief: (§1)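 Rat adrenal 1000g supernatant (microsomal ACAT) in 0.2 M KH2PO4 pH 7.4 with BSA; test compound at final 5.2 µg/mL, preincubated 37 °C 10 min; [14C]oleoyl-CoA (0.4 µCi) added, 37 °C 30 min. Cholesteryl ester separated by TLC, scintillation counted; mean percent inhibition against compound-free control.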
# [2] = biological target: T1, Sterol O-acyltransferase 1 (Rattus norvegicus); experiment: Serum hypolipidemic activity in rats; type: functional
# Method in brief: (§2)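 Male CD-1 Sprague-Dawley rats, 140–150 g, fed 1% cholesterol/0.5% cholic acid diet with compound admixed at 0.01% (about 10 mg/kg/day) for 7 days. Serum and liver cholesterol measured by Technicon autoanalyzer methods; expressed as percent of control.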
# [3] = biological target: T1, Sterol O-acyltransferase 1 (Rattus norvegicus); experiment: Liver hypolipidemic activity in rats; type: functional; method in brief: as §2
# [4] = biological target: T2, Sterol O-acyltransferase 1 (Rattus norvegicus, UniProt O70536); experiment: In vitro inhibitory concentration against acyl coenzyme A:cholesterol acyltransferase derived from rat adrenals
# T2 sequence (O70536 whole entry): T1 sequence (whole entry)
# Method in brief: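 Rat adrenal homogenate in 0.2 M KH2PO4 buffer pH 7.4, 1000g supernatant (microsomal fraction) as enzyme; preincubated with BSA and test compound at graded concentrations, 37 °C 10 min, then [14C]oleoyl-CoA 0.4 µCi, 37 °C 30 min. Lipids extracted, cholesteryl ester isolated by TLC and counted. Triplicate tubes per concentration; IC50 by linear regression of means.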
# [5] = biological target: T1, Sterol O-acyltransferase 1 (Rattus norvegicus); experiment: In vitro percentage inhibition against acyl coenzyme A:cholesterol acyltransferase derived from rat adrenals; parameters: concentration or dose not given beside the values; conditions: concentration not given here; method in brief: as §1
SMILES,inhibition [1] [%],SS [2] [%],LS [3] [%],IC50 [4] [µM],inhibition [5] [%]
CCCCN(CCCC)C(=O)Nc1cccc(C(C)=O)c1,51,64,100,,
CCCCN(CCCC)C(=O)Nc1cc(Cl)cc(Cl)c1,,76,93,4.38,79
CCCCCCCCCCCCCCCCCCN(CCCCCCCCCCCCCCCCCC)C(=O)Nc1ccc(C)cc1C,-6,106,123,,
CCCCN(Cc1ccccc1)C(=O)Nc1ccc(C)cc1,78,106,107,,14
COc1ccc(C)cc1NC(=O)N(Cc1ccccc1)Cc1ccccc1,88,83,44,,
CCCCN(CCCC)C(=O)Nc1ccc(C)cc1C,,81,78,9.84,81
O=C(NCc1ccccc1)Nc1ccccc1Cl,50,92,96,,
CCCCN(CCCC)C(=O)Nc1cccc(C)c1,,,,4.76,78
CCCCN(CCCC)C(=O)Nc1cccc(Cl)c1C,,87,93,4.08,80
O=C(Nc1ccccc1C(F)(F)F)N(Cc1ccccc1)Cc1ccccc1,68,165,76,,
Cc1cccc(NC(=O)N(Cc2ccccc2)Cc2ccccc2)c1C,85,65,51,,
CCCCCCCCCCCCN(CCCCCCCCCCCC)C(=O)Nc1ccc(C)cc1C,26,86,120,,
Cc1ccc(NC(=O)N(CCC(C)CC(C)(C)C)CCC(C)CC(C)(C)C)c(C)c1 (stereo not given),90,71,70,,
O=C(Nc1ccc(Oc2ccccc2)cc1)N(Cc1ccccc1)Cc1ccccc1,,66,89,3.23,94
CCCCN(CCCC)C(=O)Nc1cc(C)ccc1C,96,127,110,,
CCCCN(CCCC)C(=O)Nc1cccc(C(F)(F)F)c1,75,100,91,,
Cc1ccc(Cl)cc1NC(=O)N(Cc1ccccc1)Cc1ccccc1,71,97,66,,
CCCCN(CCCC)C(=O)Nc1cc(C)cc(C)c1,,100,76,3.55,84
O=C(Nc1ccc(Cl)cc1C(F)(F)F)N(Cc1ccccc1)Cc1ccccc1,82,66,57,,
CCCCCCCCCCCCCCN(CCCCCCCCCCCCCC)C(=O)Nc1ccc(C)cc1C,-7,107,121,,
Cc1ccc(NC(=O)N(Cc2ccccc2)Cc2ccccc2)cc1C,72,97,60,,
Cc1ccc(NC(=O)N(CCCCC2CCCCC2)CCCCC2CCCCC2)c(C)c1,86,80,106,,
CC(C)(C)CCN(Cc1cccs1)C(=O)Nc1c(Cl)cc(Cl)cc1Cl,,58,56,0.977,
CCCCN(Cc1ccccc1)C(=O)Nc1c(C)cccc1C,,68,91,,83

SMILES,inhibition [1] [%],SS [2] [%],LS [3] [%],IC50 [4] [µM],inhibition [5] [%]
CCOC(=O)c1ccc(NC(=O)N(Cc2ccccc2)Cc2ccccc2)cc1,,120,83,,93
COc1cccc(NC(=O)NCc2ccccc2)c1,,110,94,,34
CCCCN(CCCC)C(=O)Nc1ccc(C)c(Cl)c1,,110,98,6.43,91
Cc1ccc(NC(=O)N(CCC(C)C)CCC(C)C)c(C)c1,,66,65,4.7,89
CCCCCCCCN(CCCCCCCC)C(=O)Nc1ccc(C)cc1C,89,47,22,,
CCOc1ccc(NC(=O)N(Cc2ccccc2)Cc2ccccc2)cc1,,,,9.63,96
Cc1ccc(NC(=O)N(C2CCCC2)C2CCCC2)c(C)c1,,98,113,,90
CCCCN(Cc1ccccc1)C(=O)Nc1ccccc1C,,109,137,,79
CCCCCCCC/C=C/CCCCCCCCN(Cc1ccc(CCCC)cc1)C(=O)Nc1ccc(C)cc1C (stereo in doubt; 161),9,130,87,,
CCCCN(CCCC)C(=O)Nc1cc(Cl)c(Cl)cc1Cl,,111,103,,62
CCCCN(CCCC)C(=O)Nc1ccccc1,,121,100,,64
CCCCN(CCCC)C(=O)Nc1ccc(F)c(Cl)c1,,83,108,11.4,91
CCCCc1ccc(NC(=O)N(CCCC)CCCC)cc1,,63,100,9.13,94
Cc1c(Cl)cccc1NC(=O)N(CCC(C)(C)C)Cc1cccs1,,62,64,6.77,
CCCCN(CCCC)C(=O)Nc1ccc(OC)cc1,,127,109,,59
O=C(Nc1cccc(Cl)c1)N(Cc1ccccc1)Cc1ccccc1,,,,7.75,94
Cc1ccc(NC(=O)Nc2ccc(C)cc2C)c(C)c1,10,100,85,,
C#CCN(CC#C)C(=O)Nc1ccc(C)cc1C,33,73,93,,
Cc1ccc(NC(=O)N(Cc2ccccc2)Cc2ccccc2)c(C)c1,90,52,31,,
CCCCN(CCCC)C(=O)Nc1ccc(Cl)c(C(F)(F)F)c1,,,,10.5,87
CCCCc1ccc(NC(=O)N(Cc2ccccc2)Cc2ccccc2)cc1,91,62,87,,
CCCCN(CC(c1ccc(Cl)cc1)c1ccc(Cl)cc1)C(=O)Nc1ccc(C)cc1C,81,110,84,,
CC(C)(C)CCN(Cc1cccs1)C(=O)Nc1ccc(F)cc1F,,66,73,6.75,
CCCCN(Cc1ccccc1)C(=O)Nc1c(C)cc(C)cc1C,,63,37,,76
